According to ChEMBL document CHEMBL4425150, “l-Cystine Diamides as l-Cystine Crystallization Inhibitors for Cystinuria” (J Med Chem, 2016):
Activity calls are given as the source filed them. No cut-off for these calls is given here.

Tests used:
Cystine [1] = assay: Inhibition of hexagonal L-cystine plate crystal growth assessed as step velocity for crystal growth rate at 45 uM after 25 mins by atomic force microscopic analysis relative to control
Outline: (§1)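 In situ AFM of step velocity on {100} steps of hexagonal L-cystine crystals in aqueous 2 mM L-cystine, with additive at 15, 30 or 45 μM. Result expressed as V/V0, where V0 is the velocity measured first without additive; the value is a range.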

Cystine [2] = assay: Inhibition of hexagonal L-cystine plate crystal growth assessed as step velocity for crystal growth rate at 30 uM after 25 mins by atomic force microscopic analysis relative to control; outline: as §1
Cystine [3] = assay: Inhibition of hexagonal L-cystine plate crystal growth assessed as step velocity for crystal growth rate at 15 uM after 25 mins by atomic force microscopic analysis relative to control; outline: as §1
[4] = Half life in pH 7.4 phosphate buffered saline at 100 uM at 37 degC by LC-MS/MS analysis; assay type: physicochemical; conditions: buffer, pH 7.4, 100 µM
Outline: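 Compound incubated in pH 7.4 phosphate buffered saline at 37 °C. Disappearance of parent followed over time by LC-MS, and half-life derived from that.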

Cystine [5] = assay: Inhibition of L-cystine crystallization assessed as concentration required to double metastable supersaturation range of L-cystine after 72 hrs by OPA/NBC derivatization based fluorescence assay
Outline: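 Test solution (5 μL) added to 500 μL supersaturated L-cystine, then held at 25 °C for 72 h and centrifuged (10000 rpm, 4 min). Supernatant diluted 2-fold, reduced with DTT (rt, 10 min), alkylated with iodoacetic acid (rt, 15 min), then derivatized with OPA/NBC (3 min). Fluorescence read at Ex 355/Em 460 nm gives L-cystine concentration. EC2x is the inhibitor concentration doubling the lower-plateau L-cystine level.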

[6] = Drug level in SLC3A1 knock out 129/C57BL6 mouse urine at 29.3 umol/kg, po administered daily through gavage for 1 week measured 4 hrs post last dose by LC-MS/MS analysis; assay type: ADME, organism-based; conditions: read-out: Drug uptake
Outline: (§2)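 Male mice, wild-type or Slc3a1 knockout, 4–5 per group, dosed by daily oral gavage at 29.3 μmol/kg for 1 week. Urine from each mouse collected individually over the 4 h right after the last dose. Compound in urine quantified by LC-MS/MS; pre-dose urine also tested.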

Cystine [7] = assay: Potency index, ratio of L-cystine dimethyl ester concentration to compound concentration required to double metastable supersaturation range of L-cystine
Outline: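 Ratio is the EC2x of L-cystine dimethyl ester divided by the compound's EC2x. EC2x came from 72 h incubation at 25 °C in supersaturated L-cystine, with supernatant L-cystine measured by OPA/NBC fluorescence.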

Cystine [8] = assay: Inhibition of hexagonal L-cystine plate crystal growth assessed as reduction in crystal mass yield at 15 to 45 uM after 25 mins by atomic force microscopic analysis
Cystine [9] = assay: Inhibition of hexagonal L-cystine plate crystal growth assessed as induction of plate to rod crystal morphology at 15 to 45 uM after 25 mins by atomic force microscopic analysis
Cystine [10] = assay: Inhibition of L-cystine stone formation in SLC3A1 knock out 129/C57BL6 mouse model of cystinuria at 29.3 umol/kg, po administered daily through gavage for 4 weeks; assay type: functional, organism-based
Outline: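 Male Slc3a1 knockout mice, groups of six or seven, dosed by daily gavage at 29.3 μmol/kg for 4 weeks. A parallel control group of seven mice received water only. Read-out is the fraction of mice forming stones.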

[11] = Drug level in 129/C57BL6 mouse urine at 29.3 umol/kg, po administered daily through gavage for 1 week measured 4 hrs post last dose by LC-MS/MS analysis; assay type: ADME, organism-based; conditions: read-out: Drug uptake; outline: as §2

Row | SMILES | Ratio (Cystine [1]) | Ratio (Cystine [2]) | Ratio (Cystine [3]) | t1/2 [4] [days] | CD (Cystine [5]) [µM] | concentration at 4 h [6] [nM] | Ratio (Cystine [7]) | inhibition (Cystine [8]) | inhibition (Cystine [9]) | inhibition (Cystine [10]) | concentration at 4 h [11] [nM]
1 | Cl.Cl.N[C@@H](CSSC[C@H](N)C(=O)N1CCOCC1)C(=O)N1CCOCC1 | 0.29 to 0.53 | 0.34 to 0.58 | 0.44 to 0.65 | 46.2 | 0.86 | 2090 | 7.4 | Active | Active | inactive | 
2 | COC(=O)[C@@H](N)CSSC[C@H](N)C(=O)OC | 0.21 to 0.48 | 0.27 to 0.54 | 0.4 to 0.65 | 0.11 | 6.37 |  |  | Active | Active |  | 
3 | CN1CCN(C(=O)[C@@H](N)CSSC[C@H](N)C(=O)N2CCN(C)CC2)CC1.Cl.Cl.Cl.Cl | 0.3 to 0.4 | 0.32 to 0.5 | 0.52 to 0.66 | 19.8 | 0.26 | 7590 | 24.5 | Active | Active | Active | 2100
